# Experimental data: ChEMBL document CHEMBL1147918, “Novel 5-substituted 1-pyrazolol analogues of ibotenic acid: synthesis and pharmacology at glutamate receptors” (Bioorg Med Chem, 2007)
# Key:
# [1] = target: T1, Metabotropic glutamate receptor 2 (Rattus norvegicus, UniProt P31421); test: (§1) Agonist activity at rat mGluR2 receptor expressed in CHO cells assessed as effect on intracellular cAMP level; format: functional, cell-based
# Outline: (§2)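 Means of at least three independent experiments, expressed as pEC50 or pKi ± SEM.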
# [2] = target: Metabotropic glutamate receptor 4 (Rattus norvegicus, UniProt P31423); test: Agonist activity at rat mGluR4 receptor expressed in CHO cells assessed as effect on intracellular cAMP level; format: functional, cell-based; outline: as §2
# [3] = Displacement of [3H]KA from KA receptor in rat cortical membrane; format: cell membranes
# Outline: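 Native kainate receptor binding on rat brain membranes (Ransom and Stec preparation) using 5 nM [3H]KA. Means of at least three to four independent experiments, reported as pIC50 or pKi ± SEM.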
# Glutamate NMDA receptor = test: Displacement of [3H]CGP39653 from NMDA receptor in rat cortical membrane; format: cell membranes
# Outline: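 NMDA receptor affinity on rat brain membranes prepared per Ransom and Stec, radioligand 2 nM [3H]CGP39653. Means of at least three to four independent experiments; pIC50 or pKi ± SEM.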
# [4] = Displacement of [3H]AMPA from AMPA receptor in rat cortical membrane; format: cell membranes
# Outline: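 Rat brain membranes prepared per Ransom and Stec; native AMPA receptor affinity measured with 5 nM [3H]AMPA. Means of at least three to four independent experiments; values as pIC50 or pKi ± SEM.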
# [5] = target: T2, Metabotropic glutamate receptor 1 (Rattus norvegicus, UniProt P23385); test: Agonist activity at rat mGluR1a receptor expressed in CHO cells assessed as effect on intracellular calcium level; format: functional, cell-based; outline: as §2
# [6] = target: T2, Metabotropic glutamate receptor 1; test: Antagonist activity at rat mGluR1a receptor expressed in CHO cells assessed as effect on intracellular calcium level; format: functional, cell-based; outline: as §2
# [7] = target: T1, Metabotropic glutamate receptor 2; test: Antagonist activity at rat mGluR2 receptor expressed in CHO cells assessed as effect on intracellular cAMP level; format: functional, cell-based; outline: as §2
# [8] = target: Metabotropic glutamate receptor 2 (Rattus norvegicus) (UniProt P31421); test: as §1; format: functional, cell-based; outline: as §2
# Metabotropic glutamate receptor 2 (Rattus norvegicus), sequence (P31421 19-872 limits assumed): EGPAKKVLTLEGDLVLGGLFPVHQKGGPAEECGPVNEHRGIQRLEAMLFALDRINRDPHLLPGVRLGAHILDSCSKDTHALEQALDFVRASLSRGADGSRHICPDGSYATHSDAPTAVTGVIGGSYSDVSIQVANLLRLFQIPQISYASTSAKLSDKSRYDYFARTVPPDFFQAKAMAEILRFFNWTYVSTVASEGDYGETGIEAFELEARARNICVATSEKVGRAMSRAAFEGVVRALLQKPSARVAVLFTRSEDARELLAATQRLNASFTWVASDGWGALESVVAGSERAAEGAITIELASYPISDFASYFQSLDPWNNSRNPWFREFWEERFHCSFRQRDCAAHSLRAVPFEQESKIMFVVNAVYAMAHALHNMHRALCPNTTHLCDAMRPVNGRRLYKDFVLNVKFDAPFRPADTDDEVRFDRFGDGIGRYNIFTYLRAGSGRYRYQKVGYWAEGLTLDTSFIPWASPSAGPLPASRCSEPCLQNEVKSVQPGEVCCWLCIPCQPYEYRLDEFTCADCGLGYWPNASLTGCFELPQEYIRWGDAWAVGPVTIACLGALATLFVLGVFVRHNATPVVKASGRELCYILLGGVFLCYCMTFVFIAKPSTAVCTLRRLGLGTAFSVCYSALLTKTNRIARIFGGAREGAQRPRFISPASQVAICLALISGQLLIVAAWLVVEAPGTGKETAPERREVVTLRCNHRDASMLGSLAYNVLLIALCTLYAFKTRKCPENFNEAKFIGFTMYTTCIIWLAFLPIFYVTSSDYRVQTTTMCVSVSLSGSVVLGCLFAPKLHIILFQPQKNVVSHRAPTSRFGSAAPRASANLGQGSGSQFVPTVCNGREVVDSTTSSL
# Metabotropic glutamate receptor 4, sequence (P31423 whole entry): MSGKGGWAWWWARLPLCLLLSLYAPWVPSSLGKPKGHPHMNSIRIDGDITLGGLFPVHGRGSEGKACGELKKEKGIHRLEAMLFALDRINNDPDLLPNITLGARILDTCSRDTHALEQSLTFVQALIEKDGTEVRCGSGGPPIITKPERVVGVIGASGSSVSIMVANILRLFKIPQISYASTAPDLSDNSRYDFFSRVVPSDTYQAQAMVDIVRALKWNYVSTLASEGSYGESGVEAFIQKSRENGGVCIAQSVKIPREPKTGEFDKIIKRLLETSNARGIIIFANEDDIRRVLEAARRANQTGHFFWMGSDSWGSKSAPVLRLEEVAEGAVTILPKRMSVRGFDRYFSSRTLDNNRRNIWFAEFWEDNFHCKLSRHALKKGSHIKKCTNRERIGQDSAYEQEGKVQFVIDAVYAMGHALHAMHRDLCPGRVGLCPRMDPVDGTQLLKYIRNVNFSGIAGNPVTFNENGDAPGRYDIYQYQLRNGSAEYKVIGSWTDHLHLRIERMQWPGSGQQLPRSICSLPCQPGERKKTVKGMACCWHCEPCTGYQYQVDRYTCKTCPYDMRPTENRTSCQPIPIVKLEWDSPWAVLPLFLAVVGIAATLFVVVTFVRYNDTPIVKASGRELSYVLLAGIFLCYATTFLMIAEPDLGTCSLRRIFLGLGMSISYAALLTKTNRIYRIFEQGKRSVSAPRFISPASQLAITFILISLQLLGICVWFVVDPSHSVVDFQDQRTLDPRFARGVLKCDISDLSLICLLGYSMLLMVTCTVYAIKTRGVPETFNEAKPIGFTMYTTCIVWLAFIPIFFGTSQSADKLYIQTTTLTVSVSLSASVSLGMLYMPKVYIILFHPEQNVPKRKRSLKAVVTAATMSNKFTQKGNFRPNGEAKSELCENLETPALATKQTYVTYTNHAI
# T1 sequence (P31421 whole entry): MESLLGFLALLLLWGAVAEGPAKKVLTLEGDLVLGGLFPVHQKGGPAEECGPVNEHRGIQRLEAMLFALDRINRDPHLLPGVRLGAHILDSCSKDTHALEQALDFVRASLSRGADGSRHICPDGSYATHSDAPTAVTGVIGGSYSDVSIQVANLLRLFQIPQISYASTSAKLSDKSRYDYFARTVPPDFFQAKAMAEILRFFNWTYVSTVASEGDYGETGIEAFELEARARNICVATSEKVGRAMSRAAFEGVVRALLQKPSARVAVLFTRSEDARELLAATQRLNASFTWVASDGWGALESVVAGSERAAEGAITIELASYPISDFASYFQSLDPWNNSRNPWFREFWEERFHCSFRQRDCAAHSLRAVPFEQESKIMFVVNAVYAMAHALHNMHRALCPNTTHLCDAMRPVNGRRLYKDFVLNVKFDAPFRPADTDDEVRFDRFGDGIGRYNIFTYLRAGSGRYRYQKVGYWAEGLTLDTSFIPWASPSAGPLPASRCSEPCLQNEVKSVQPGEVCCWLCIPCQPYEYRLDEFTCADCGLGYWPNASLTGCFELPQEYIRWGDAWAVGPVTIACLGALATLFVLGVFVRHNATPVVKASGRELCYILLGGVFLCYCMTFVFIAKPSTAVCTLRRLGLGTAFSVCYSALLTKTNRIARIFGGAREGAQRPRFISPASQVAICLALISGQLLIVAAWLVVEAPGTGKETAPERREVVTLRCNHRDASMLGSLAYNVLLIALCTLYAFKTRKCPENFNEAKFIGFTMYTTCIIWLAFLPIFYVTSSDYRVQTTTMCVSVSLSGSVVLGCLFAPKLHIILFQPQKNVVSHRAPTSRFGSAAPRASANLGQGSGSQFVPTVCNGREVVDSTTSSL
# T2 sequence (P23385 whole entry): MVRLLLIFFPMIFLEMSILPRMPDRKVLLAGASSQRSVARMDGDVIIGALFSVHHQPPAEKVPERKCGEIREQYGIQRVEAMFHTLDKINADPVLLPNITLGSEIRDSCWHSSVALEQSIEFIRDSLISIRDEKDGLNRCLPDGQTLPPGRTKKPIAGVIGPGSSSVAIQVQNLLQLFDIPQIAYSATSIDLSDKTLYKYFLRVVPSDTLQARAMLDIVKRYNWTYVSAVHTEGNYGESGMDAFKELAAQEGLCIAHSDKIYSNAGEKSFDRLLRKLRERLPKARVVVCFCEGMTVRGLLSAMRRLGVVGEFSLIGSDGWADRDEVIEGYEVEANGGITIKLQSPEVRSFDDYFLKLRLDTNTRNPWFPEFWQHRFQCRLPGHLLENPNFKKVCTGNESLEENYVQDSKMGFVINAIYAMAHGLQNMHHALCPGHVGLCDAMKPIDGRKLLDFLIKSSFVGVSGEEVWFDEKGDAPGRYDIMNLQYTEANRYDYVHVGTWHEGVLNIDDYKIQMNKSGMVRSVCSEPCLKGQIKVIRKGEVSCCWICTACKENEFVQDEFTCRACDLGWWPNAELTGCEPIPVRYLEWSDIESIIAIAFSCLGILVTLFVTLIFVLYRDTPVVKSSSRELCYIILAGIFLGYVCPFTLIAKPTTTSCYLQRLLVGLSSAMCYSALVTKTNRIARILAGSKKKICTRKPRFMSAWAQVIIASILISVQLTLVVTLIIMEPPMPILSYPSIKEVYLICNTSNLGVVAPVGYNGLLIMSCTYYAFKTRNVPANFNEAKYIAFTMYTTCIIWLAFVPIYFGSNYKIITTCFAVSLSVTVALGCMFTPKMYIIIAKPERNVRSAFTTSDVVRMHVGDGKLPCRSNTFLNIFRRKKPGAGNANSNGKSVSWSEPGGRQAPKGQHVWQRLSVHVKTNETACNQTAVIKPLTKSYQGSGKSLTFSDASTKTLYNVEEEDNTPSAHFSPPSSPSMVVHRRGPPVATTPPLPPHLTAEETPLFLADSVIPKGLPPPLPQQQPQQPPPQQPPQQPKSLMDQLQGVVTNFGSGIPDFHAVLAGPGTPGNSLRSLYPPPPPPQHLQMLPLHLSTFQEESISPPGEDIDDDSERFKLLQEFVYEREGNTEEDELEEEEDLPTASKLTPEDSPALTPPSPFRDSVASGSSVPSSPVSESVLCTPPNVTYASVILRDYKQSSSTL
SMILES,EC50 ([1]; read-out: EC50),EC50 [2],IC50 [3],Log IC50 [3],Ki (Glutamate NMDA receptor),IC50 [4],EC50 [5],Ki ([6]; read-out: Ki),Ki ([6]; read-out: Log Ki (converted)),Ki [7],Log Ki (Glutamate NMDA receptor),EC50 ([1]; read-out: Log EC50 (converted)),Activity [8]
CCCCCc1c(C(N)C(=O)O)cnn1O (racemic),> 1000 µM,> 1000 µM,> 100 µM,,> 100 µM,> 100 µM,> 1000 µM,,,,,,
NC(C(=O)O)c1cnn(O)c1-c1ccccc1 (racemic),,> 1000 µM,> 100 µM,,> 100 µM,> 100 µM,> 1000 µM,,,180 µM,,,
NC(C(=O)O)c1cnn(O)c1Br (racemic),170 µM,> 1000 µM,> 100 µM,,25 µM,> 100 µM,> 1000 µM,,,,,151 µM,43%
CCc1c(C(N)C(=O)O)cnn1O (racemic),57 µM,> 1000 µM,> 100 µM,,32 µM,> 100 µM,> 1000 µM,,,,,,
CCCc1c(C(N)C(=O)O)cnn1O (racemic),72 µM,> 1000 µM,> 100 µM,,> 100 µM,> 100 µM,> 1000 µM,,,,,67.6 µM,
NC(C(=O)O)c1cnn(O)c1Cc1ccccc1 (racemic),,> 1000 µM,> 100 µM,,67 µM,> 100 µM,> 1000 µM,,,120 µM,,,
CCCCc1c(C(N)C(=O)O)cnn1O (racemic),> 1000 µM,> 1000 µM,> 100 µM,,> 100 µM,> 100 µM,> 1000 µM,,,,,,

# Now from value to compound, other results behind:
EC50 ([1]; read-out: EC50),EC50 [2],IC50 [3],Log IC50 [3],Ki (Glutamate NMDA receptor),IC50 [4],EC50 [5],Ki ([6]; read-out: Ki),Ki ([6]; read-out: Log Ki (converted)),Ki [7],Log Ki (Glutamate NMDA receptor),SMILES,EC50 ([1]; read-out: Log EC50 (converted)),Activity [8]
> 1000 µM,> 1000 µM,47 µM,-4.33,> 100 µM,> 100 µM,> 1000 µM,,,,,NC(C(=O)O)c1cnn(O)c1C(c1ccccc1)c1ccccc1 (racemic),,
> 1000 µM,> 1000 µM,> 100 µM,,> 100 µM,> 100 µM,,230 µM,195 µM,,,NC(C(=O)O)c1cnn(O)c1CCc1ccccc1 (racemic),,
,> 1000 µM,> 100 µM,,> 100 µM,> 100 µM,> 1000 µM,,,32 µM,,NC(C(=O)O)c1cnn(O)c1CC1CCCCC1 (racemic),,
,> 1000 µM,> 100 µM,,54 µM,> 100 µM,,260 µM,,67 µM,,NC(C(=O)O)c1cnn(O)c1CCCc1ccccc1 (racemic),,
> 1000 µM,> 1000 µM,> 100 µM,,35 µM,> 100 µM,> 1000 µM,,,,-4.47,NC(C(=O)O)c1cnn(O)c1CC1CC1 (racemic),,
